Reference: ChEMBL document CHEMBL1123636 (J Med Chem, 1987)
Where a SMILES comes first, the peptide text is derived from it. Side-chain parts run from the residue outwards. The star is where a group is joined. Oxymorphamine(6α) = CN1CC[C@]23c4c5ccc(O)c4O[C@H]2[C@@H](N*)CC[C@@]3(O)[C@H]1C5

How the values were obtained:
[1] = organism: Cavia porcellus; assay: Opioid agonist potencies was determined by electrically stimulated guinea pig ileum (GPI); type: functional
[2] = organism: Mus musculus; assay: Opioid agonist potencies was determined by mouse vas deferens (MVD); type: functional
[3] = biological target: T1, Mu-type opioid receptor (Cavia porcellus, UniProt P97266); assay: Binding affinity of Opioid receptor mu 1 mu 1 by the displacement of mu-selective [3H]DAGO from brain membrane preparations.
[4] = test system: Mus musculus; assay: Analgesic potency (antinociceptive activity) (administered icv) at peak time of 10 min in male Swiss-Webster mice; type: functional
In short: (§1)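 Intracerebroventricular dosing in male Swiss-Webster mice. Antinociception scored by the acetic acid writhing test at the peak time of analgesia, 10 or 20 min after injection depending on compound.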

[5] = organism: Cavia porcellus; assay: Ke value for naloxone versus compound in the guinea pig ileum (GPI) in order to distinguish between mu- and delta-mediated effects; type: functional
In short: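 Electrically stimulated guinea pig ileum. Naloxone antagonism measured against each agonist and expressed as a Ke, used to tell μ- from δ- or κ-mediated effects.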

[6] = test system: Mus musculus; assay: Analgesic potency (antinociceptive activity) (administered icv) at peak time of 20 min in male Swiss-Webster mice; type: functional; in short: as §1
[7] = biological target: T1, Mu-type opioid receptor; assay: Binding affinity of Opioid receptor mu 1 by the displacement of mu-selective [3H]DAGO from brain membrane preparations.
In short: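 Competitive displacement of the μ-selective radioligand [3H]DAGO from brain membrane preparations ([…]). Affinity taken from ligand displacement.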

T1 sequence (P97266 whole entry): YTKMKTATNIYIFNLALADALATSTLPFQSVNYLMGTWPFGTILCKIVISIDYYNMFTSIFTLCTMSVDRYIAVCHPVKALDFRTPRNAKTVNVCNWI

## H-YQGFL-OH
[1]
  IC50: 210 nM
[2]
  IC50: 123 nM
[3]
  Ki: 21.7 nM
[4]
  ED50: 84 nM
[5]
  Ke: 1.63 nM

## CC(C)C[C@H](NC(=O)[C@H](Cc1ccccc1)NC(=O)CNC(=O)[C@H](CCC(=O)N[C@H]1CC[C@@]2(O)[C@H]3Cc4ccc(O)c5c4[C@@]2(CCN3C)[C@H]1O5)NC(=O)[C@@H](N)Cc1ccc(O)cc1)C(=O)O (H-YE(Oxymorphamine(6α))GFL-OH)
[1]
  IC50: 7.5 nM
[2]
  IC50: 26.9 nM
[6]
  ED50: 0.7 nM
[5]
  Ke: 1.02 nM
[7]
  Ki: 19.1 nM

## CC(C)C[C@H](NC(=O)[C@H](Cc1ccccc1)NC(=O)CNC(=O)[C@H](CCC(=O)NCC(=O)NCC(N)=O)NC(=O)[C@@H](N)Cc1ccc(O)cc1)C(=O)O (H-YE([Gly-Gly-NH2])GFL-OH)
[1]
  IC50: 597 nM
[2]
  IC50: 61.8 nM
[4]
  ED50: 60 nM
[5]
  Ke: 2.32 nM
[7]
  Ki: 52.9 nM

## CC(=O)NCC(=O)NCC(=O)N[C@H]1CC[C@@]2(O)[C@H]3Cc4ccc(O)c5c4[C@@]2(CCN3C)[C@H]1O5
[1]
  IC50: 82.3 nM
[2]
  IC50: 78 nM
[6]
  ED50: 3.1 nM
[5]
  Ke: 1.55 nM
[7]
  Ki: 5.48 nM

## CC(C)C[C@H](NC(=O)[C@H](Cc1ccccc1)NC(=O)CNC(=O)CNC(=O)[C@@H](N)Cc1ccc(O)cc1)C(=O)O [ENKEPHALIN]
[5]
  Ke: 1.53 nM

## CC(=O)N[C@H]1CC[C@@]2(O)[C@H]3Cc4ccc(O)c5c4[C@@]2(CCN3C)[C@H]1O5
[1]
  IC50: 136 nM
[2]
  IC50: 166 nM
[6]
  ED50: 5.4 nM
[5]
  Ke: 0.88 nM
[7]
  Ki: 1.81 nM

## CC(C)C[C@H](NC(=O)[C@H](Cc1ccccc1)NC(=O)CNC(=O)[C@H](CCC(=O)NCC(=O)NCC(=O)N[C@H]1CC[C@@]2(O)[C@H]3Cc4ccc(O)c5c4[C@@]2(CCN3C)[C@H]1O5)NC(=O)[C@@H](N)Cc1ccc(O)cc1)C(=O)O (H-YE([Gly-Gly-Oxymorphamine(6α)])GFL-OH)
[1]
  IC50: 57.2 nM
[2]
  IC50: 47.7 nM
[6]
  ED50: 5 nM
[5]
  Ke: 1.32 nM
[7]
  Ki: 11.1 nM

## CN1CC[C@]23c4c5ccc(O)c4O[C@H]2C(=O)CC[C@@]3(O)[C@H]1C5 [OXYMORPHONE]
[4]
  ED50: 24 nM
